As usually defined, the inhibition is the share of the control response that was lost under treatment. The pKd is −log10 of the Kd, conventionally taken in molar units. A higher pKd goes with a low Kd.

pKd: −log10 of the molar value. Calls of active or inactive are those of the source. The rule behind the calls is not given here.

The target of experiment [1] is T1, RecQ-like DNA helicase BLM (Homo sapiens, UniProt P54132). Briefly: Inhibition of His-tagged BLM (unknown origin) expressed in Escherichia coli BL21 (DE3) assessed as reduction in BLM helicase unwinding activity at 50 uM using 5'-biotin labeled forked-DNA as substrate after 1 hr by PAGE analysis. An outline of the steps: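 BLM642-1296 (His-tagged, E. coli BL21(DE3)) preincubated with ligand (1.0, 10, 50 μM; ≤1% DMSO) for 1 h at 4 °C. Reaction: 8 nM annealed 5′-biotin duplex forked DNA, 32 nM BLM, 2 mM ATP, 0.1% BSA, 1 h.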
T1 sequence (P54132 whole entry): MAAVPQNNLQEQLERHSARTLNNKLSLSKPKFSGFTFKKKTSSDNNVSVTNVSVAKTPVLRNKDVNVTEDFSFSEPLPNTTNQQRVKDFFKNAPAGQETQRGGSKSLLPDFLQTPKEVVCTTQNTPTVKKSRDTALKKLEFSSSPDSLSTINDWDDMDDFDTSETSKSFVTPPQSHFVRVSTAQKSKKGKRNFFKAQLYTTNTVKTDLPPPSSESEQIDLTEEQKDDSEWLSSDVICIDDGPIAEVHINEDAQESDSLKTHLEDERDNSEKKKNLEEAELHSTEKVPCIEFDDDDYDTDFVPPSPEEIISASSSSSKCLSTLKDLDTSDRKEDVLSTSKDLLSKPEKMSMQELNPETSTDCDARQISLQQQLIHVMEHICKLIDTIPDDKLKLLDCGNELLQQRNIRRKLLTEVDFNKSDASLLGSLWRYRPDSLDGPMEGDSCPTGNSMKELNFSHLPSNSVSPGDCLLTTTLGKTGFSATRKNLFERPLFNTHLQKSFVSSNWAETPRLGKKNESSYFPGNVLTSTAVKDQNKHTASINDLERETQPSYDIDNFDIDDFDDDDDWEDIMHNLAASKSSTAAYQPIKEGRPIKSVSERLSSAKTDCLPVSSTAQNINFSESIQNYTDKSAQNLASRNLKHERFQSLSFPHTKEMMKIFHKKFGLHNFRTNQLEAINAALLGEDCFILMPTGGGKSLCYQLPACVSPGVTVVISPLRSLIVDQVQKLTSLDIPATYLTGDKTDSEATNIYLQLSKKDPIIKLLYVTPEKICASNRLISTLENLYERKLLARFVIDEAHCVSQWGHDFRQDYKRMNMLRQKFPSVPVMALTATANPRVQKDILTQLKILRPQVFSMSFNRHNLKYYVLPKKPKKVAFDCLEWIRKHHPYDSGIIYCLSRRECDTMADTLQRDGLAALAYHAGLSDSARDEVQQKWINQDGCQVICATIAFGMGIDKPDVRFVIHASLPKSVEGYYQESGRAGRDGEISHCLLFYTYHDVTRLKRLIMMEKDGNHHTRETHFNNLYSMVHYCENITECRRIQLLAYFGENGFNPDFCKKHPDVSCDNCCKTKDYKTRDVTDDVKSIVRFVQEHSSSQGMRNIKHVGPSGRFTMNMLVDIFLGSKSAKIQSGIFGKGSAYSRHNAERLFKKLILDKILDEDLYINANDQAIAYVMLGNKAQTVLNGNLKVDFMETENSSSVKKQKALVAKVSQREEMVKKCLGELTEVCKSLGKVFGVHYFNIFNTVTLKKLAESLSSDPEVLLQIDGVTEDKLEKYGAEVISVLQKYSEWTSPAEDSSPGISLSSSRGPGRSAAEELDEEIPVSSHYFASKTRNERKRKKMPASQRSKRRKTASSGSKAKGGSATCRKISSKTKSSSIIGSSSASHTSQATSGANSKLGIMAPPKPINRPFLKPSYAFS

Experiment [2] deals with T1, RecQ-like DNA helicase BLM. Briefly: Inhibition of 5'-biotin labeled forked-DNA binding to BLM in human HCT116 cells assessed as increase in unbound DNA levels at 1 uM after 1 hr by Western blot-based pull down assay. It counts as cell-based. An outline of the steps: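 Biotinylated duplex forked DNA loaded on streptavidin magnetic beads overnight at 4 °C. HCT116 RIPA lysate incubated with beads plus ligand for 1 h at 25 °C. Bead eluate and supernatant analysed for BLM by SDS-PAGE/western blot.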
(A western blot detects proteins with antibodies after separation by electrophoresis.)

Experiment [3] has as its target T2, DNA repair protein RAD51 homolog 1 (Homo sapiens) (UniProt Q06609).
T2 sequence (whole entry): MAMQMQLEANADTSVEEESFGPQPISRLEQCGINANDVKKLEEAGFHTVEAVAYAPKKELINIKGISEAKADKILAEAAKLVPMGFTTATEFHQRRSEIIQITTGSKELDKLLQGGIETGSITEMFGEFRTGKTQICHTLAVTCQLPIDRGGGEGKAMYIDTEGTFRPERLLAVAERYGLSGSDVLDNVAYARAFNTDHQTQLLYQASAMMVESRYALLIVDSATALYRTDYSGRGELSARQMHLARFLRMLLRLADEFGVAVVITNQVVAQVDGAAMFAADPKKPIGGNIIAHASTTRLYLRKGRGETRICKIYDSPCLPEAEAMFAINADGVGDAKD
Briefly: Induction of RAD51 (unknown origin) binding to ssDNA up to 1 uM […] by ELISA based DNA exchange activity assay. An outline of the steps:
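Biotinylated duplex forked DNA (50 nM final) immobilised on streptavidin plates. BLM (10–1000 nM) preincubated 1 h at 37 °C with ligand series, then added with 250 nM RAD51 for 1 h at 37 °C, ELISA format. Bound RAD51 read at 450 nm as RAD51–ssDNA filament level.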
In general terms: An ELISA detects its analyte on a solid surface through an enzyme-linked reagent.

In experiment [4] the target is T1, RecQ-like DNA helicase BLM. Briefly: Inhibition of BLM in human HCT116 cells assessed as induction of RAD51 foci accumulation on gamma-H2AX foci at 1 to 2 after 24 hrs by immunofluorescence assay. Format: cell-based. An outline of the steps: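 HCT116 cells treated 24 h, fixed in 4% paraformaldehyde, permeabilised with 0.5% Triton X-100, blocked in 5% goat serum. Stained with γ-H2AX and RAD51 antibodies overnight at 4 °C, Alexa 488/647 secondaries and DAPI. Imaged by confocal microscopy for foci co-localisation.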

Another experiment relates to HCT-116. Briefly: Induction of apoptosis in human HCT116 cells assessed as increase in cleaved PARP expression at 2 uM after 48 hrs by Western blot analysis. It counts as functional, cell-based. An outline of the steps: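 HCT116 cells treated with ligand (DNA-damage proteins 24 h, apoptosis proteins 48 h), lysed in RIPA at 4 °C. 40 μg protein per lane resolved by SDS-PAGE, blotted to PVDF, probed with damage and apoptosis antibody panels; β-actin loading control; chemiluminescent detection.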

Experiment [5] deals with RecQ-like DNA helicase BLM (Homo sapiens, UniProt P54132, I1168A). Briefly: Binding affinity to His-tagged BLM I1168A mutant (unknown origin) expressed in Escherichia coli BL21 (DE3) by ITC assay. An outline of the steps: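 ITC at 25 °C in 2 mM MgCl2, 10 mM KH2PO4, pH 7.5: ligand (0.6 mM, syringe) titrated in 10 μL injections, 300 s apart, into BLM642-1296 wild-type or point mutant, or DNA (0.04 mM, cell). His-tagged BLM from E. coli BL21(DE3), induced with […] at 16 °C for 24 h. Heats integrated, fitted to 1:1 model for KD.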
Chain of RecQ-like DNA helicase BLM (Homo sapiens, UniProt P54132, I1168A) (P54132 whole entry I1168A): as the sequence (P54132 whole entry) above, with I1168A counted along it
(ITC needs no label: the signal is the heat of the interaction.)

On to `CCN(CC)CCCNc1cc2nc3n(c(=O)c2cc1F)CC/C3=C\c1ccc(C(C)C)cc1`, for which the inhibition result in experiment [1] and in experiment [4] was “Active” each time. The inhibition in experiment [2] turned out to be 84.3%. Also, the result in experiment [3] was inactive. In the experiment with HCT-116, the result was Active. Moreover, the negative-log Kd (pKd) in experiment [5] is 5.19.

The record behind these values is ChEMBL document CHEMBL4316604, “Discovery of Isaindigotone Derivatives as Novel Bloom's Syndrome Protein (BLM) Helicase Inhibitors That Disrupt the BLM/DNA Interactions and Regulate the Homologous Recombination Repair” (J Med Chem, 2019).
